Reference: ChEMBL document CHEMBL1125330, “N-substituted pyrazino[2,3-c][1,2,6]thiadiazine 2,2-dioxides. A new class of diuretics” (J Med Chem, 1992)

Columns and labels:
Rattus norvegicus [1] = species on record: Rattus norvegicus; assay: Mean urinary output in rats (Control/Drug treatment value); value 24.0/36.5; type: ADME, organism-based, Urine; details: in vivo
Outline: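 Water-loaded male Sprague-Dawley rats (HC/CFY, 175-200 g), eight per group, deprived of food and water 18 h. Single oral gavage of 20-25 mg/kg (some 10 mg/kg) in 1% CMC/0.1% Tween 80, then distilled water 2.5 mL/100 g bw po. Cumulative urine over 6 h in metabolic cages; mean mL/6 h/kg bw vs vehicle group.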

Rattus norvegicus [2] = species on record: Rattus norvegicus; assay: Mean sodium excretion in rats (Control/Drug treatment value); value 0.52/2.02; type: ADME, organism-based; details: in vivo

V (Rattus norvegicus [1]): 1.5
Na (Rattus norvegicus [2]): 3.9
Structure (SMILES): CCc1nc2c(nc1C)C(N)=NS(=O)(=O)N2C
